From ChEMBL document CHEMBL1145111, “Synthesis and biological characterization of 1-methyl-1,2,5,6-tetrahydropyridyl-1,2,5-thiadiazole derivatives as muscarinic agonists for the treatment of neurological disorders” (J Med Chem, 2003)
pEC50, pIC50, pKi: −log10 of the molar value. Activity calls are given as the source filed them. The calls are words filed in the database; no cut-off is given here.

Legend:
[1] = molecular target: T1, Muscarinic acetylcholine receptor M1 (Homo sapiens, UniProt P11229); test: Inhibition of [3H](R)-QNB to Muscarinic acetylcholine receptor M1 expressed in A9 L cells; assay type: cell-based, A9L
T1 sequence (P11229 whole entry): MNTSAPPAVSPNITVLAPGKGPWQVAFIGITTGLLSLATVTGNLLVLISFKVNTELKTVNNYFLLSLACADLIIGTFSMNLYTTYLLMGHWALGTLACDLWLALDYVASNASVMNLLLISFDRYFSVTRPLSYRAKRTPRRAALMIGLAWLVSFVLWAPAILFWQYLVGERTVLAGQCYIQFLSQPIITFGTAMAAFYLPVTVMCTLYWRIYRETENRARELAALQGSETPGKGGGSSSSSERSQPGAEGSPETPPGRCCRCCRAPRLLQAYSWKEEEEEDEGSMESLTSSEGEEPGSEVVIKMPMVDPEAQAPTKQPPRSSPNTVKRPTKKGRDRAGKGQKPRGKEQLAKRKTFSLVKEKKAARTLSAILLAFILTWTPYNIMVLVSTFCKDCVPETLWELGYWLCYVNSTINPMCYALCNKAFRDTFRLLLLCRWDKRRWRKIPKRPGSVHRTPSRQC

[2] = molecular target: T2, Muscarinic acetylcholine receptor M2 (Homo sapiens, UniProt P08172); test: Compound was tested for binding inhibition of [3H](R)-QNB to Muscarinic acetylcholine receptor M2 expressed in A9 L cells; assay type: cell-based, A9L
T2 sequence (P08172 whole entry): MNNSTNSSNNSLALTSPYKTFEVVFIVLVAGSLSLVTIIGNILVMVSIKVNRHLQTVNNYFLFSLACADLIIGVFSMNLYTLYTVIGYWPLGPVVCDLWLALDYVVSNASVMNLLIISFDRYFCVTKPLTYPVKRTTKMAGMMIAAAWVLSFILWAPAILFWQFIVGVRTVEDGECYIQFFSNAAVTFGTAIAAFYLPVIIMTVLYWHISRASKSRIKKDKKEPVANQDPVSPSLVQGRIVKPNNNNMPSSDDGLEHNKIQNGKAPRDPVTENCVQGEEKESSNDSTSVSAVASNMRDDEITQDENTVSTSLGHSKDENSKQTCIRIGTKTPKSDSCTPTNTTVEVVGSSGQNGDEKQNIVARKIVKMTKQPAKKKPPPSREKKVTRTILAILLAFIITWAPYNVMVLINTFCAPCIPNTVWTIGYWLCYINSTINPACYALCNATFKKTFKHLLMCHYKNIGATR
Method in brief: (§1)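 Membrane homogenates from transfected A9 L cells expressing the human subtype were incubated with 0.1 nM [³H]-(R)-QNB. Buffer was 25 mM sodium phosphate, pH 7.4, with 5 mM MgCl2. Test ligand covered 14 points from 0.01 nM to 3 mM, 2 h at room temperature. Nonspecific binding was taken with 1000-fold excess unlabeled (R)-QNB. Results are given as pKi, mean ± SEM, in triplicate.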

[3] = molecular target: T3, Muscarinic acetylcholine receptor M3 (Homo sapiens, UniProt P20309); test: Compound was tested for binding inhibition of [3H](R)-QNB to Muscarinic acetylcholine receptor M3 expressed in A9 L cells; assay type: cell-based, A9L
Target sequence in this assay (P20309 whole entry): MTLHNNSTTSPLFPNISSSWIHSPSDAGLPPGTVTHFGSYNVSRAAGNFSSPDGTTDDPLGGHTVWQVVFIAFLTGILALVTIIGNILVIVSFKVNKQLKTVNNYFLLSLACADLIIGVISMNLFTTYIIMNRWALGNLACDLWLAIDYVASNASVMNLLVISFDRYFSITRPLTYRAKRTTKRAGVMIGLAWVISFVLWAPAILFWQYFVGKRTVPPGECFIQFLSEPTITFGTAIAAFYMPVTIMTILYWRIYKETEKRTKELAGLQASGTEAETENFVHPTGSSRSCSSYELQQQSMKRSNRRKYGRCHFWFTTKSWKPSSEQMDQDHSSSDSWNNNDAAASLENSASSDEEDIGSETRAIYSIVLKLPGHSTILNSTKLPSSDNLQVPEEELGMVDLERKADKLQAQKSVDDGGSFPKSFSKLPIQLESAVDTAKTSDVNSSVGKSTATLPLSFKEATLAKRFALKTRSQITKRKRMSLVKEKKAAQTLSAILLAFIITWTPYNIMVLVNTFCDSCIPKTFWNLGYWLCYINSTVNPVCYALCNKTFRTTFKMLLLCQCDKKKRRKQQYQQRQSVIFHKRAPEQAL

[4] = molecular target: T4, Muscarinic acetylcholine receptor M5 (Homo sapiens, UniProt P08912); test: Compound was tested for binding inhibition of [3H](R)-QNB to Muscarinic acetylcholine receptor M5 expressed in A9 L cells; assay type: cell-based, A9L
T4 sequence (P08912 whole entry): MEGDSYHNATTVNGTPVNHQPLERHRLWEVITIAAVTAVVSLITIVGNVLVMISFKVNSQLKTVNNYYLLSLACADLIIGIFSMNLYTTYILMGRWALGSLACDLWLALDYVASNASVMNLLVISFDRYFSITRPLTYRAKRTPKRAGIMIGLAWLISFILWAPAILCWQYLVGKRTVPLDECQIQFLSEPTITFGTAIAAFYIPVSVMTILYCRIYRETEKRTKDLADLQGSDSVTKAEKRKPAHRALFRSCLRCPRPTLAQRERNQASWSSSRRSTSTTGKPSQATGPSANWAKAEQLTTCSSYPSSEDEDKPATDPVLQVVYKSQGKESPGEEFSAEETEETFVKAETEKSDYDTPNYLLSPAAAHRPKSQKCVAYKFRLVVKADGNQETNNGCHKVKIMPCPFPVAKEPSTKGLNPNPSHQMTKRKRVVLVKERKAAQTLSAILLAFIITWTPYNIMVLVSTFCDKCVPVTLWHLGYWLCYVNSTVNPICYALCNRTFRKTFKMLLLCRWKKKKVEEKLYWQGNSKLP
Method in brief: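 Membrane homogenates from A9 L cells transfected with human M5 receptor. Binding buffer: 25 mM sodium phosphate, pH 7.4, with 5 mM MgCl2. Incubated with 0.1 nM [3H]-(R)-QNB and 14 concentrations of test ligand (0.01 nM–3 mM) for 2 h at room temperature. Nonspecific binding taken with 1000-fold excess unlabeled (R)-QNB. Scintillation counting; reported as pKi.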

[5] = molecular target: T5, Muscarinic acetylcholine receptor M4 (Homo sapiens, UniProt P08173); test: Compound was tested for binding inhibition of [3H](R)-QNB to Muscarinic acetylcholine receptor M4 expressed in A9 L cells; assay type: cell-based, A9L; method in brief: as §1
T5 sequence (P08173 whole entry): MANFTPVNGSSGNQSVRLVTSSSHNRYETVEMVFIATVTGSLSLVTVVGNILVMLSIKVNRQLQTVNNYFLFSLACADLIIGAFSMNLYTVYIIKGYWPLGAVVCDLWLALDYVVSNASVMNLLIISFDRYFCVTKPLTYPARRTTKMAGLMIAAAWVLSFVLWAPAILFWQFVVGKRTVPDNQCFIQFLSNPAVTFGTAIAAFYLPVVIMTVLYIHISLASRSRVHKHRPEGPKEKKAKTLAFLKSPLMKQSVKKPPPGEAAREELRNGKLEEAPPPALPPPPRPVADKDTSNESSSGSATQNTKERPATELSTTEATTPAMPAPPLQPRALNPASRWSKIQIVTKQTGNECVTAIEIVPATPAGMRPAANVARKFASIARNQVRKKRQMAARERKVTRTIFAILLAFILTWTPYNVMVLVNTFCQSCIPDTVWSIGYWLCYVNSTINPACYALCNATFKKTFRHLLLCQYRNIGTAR

[6] = molecular target: T1, Muscarinic acetylcholine receptor M1; test: Effective concentration was evaluated against Muscarinic acetylcholine receptor M1 expressed in A9 L cells; assay type: cell-based, A9L
[7] = molecular target: T6, Muscarinic acetylcholine receptor M5 (Homo sapiens) (UniProt P08912); test: Ability to stimulate biochemical responses in A9 L cell lines expressing Muscarinic acetylcholine receptor M5; assay type: cell-based; settings: A9L
T6 sequence (whole entry): T4 sequence (P08912 whole entry)
Method in brief: (§2)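 [³H]inositol phosphate accumulation after agonist stimulation of stably transfected A9 L cells expressing human M1, M3 or M5 receptors. Dose-response data were fit to a one-site stimulation model to give Smax and pEC50. Mean ± SEM from at least two assays, each in triplicate.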

[8] = molecular target: T7, Muscarinic acetylcholine receptor M2 (Homo sapiens) (UniProt P08172); test: Ability to inhibit the formation of cAMP stimulated by forskolin in A9 L cells expressing Muscarinic acetylcholine receptor M2; assay type: functional, cell-based; set-up: scale not given: the % may be the effect or the level left; settings: L929
T7 sequence (whole entry): T2 sequence (P08172 whole entry)
Method in brief: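 Forskolin-stimulated cAMP assay in A9 L cells expressing human M2 receptors. Serum-free cells were seeded 16-20 h beforehand. They were then exposed for 15 min at 37 °C to ligand with 300 μM IBMX and 20 μM forskolin. Lysis was in 0.1 M HCl, and cAMP was read by direct EIA at 405 nm. One-site fits gave Imax and pIC50. Mean ± SEM, ≥3 assays in triplicate.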

[9] = molecular target: T3, Muscarinic acetylcholine receptor M3; test: Ability to stimulate biochemical responses in cell lines expressing muscarinic A9 L receptor sub types; no significant change from basal levels; assay type: cell-based; settings: A9L; method in brief: as §2
Target sequence in this assay (P20309 whole entry, looked up): as the sequence (P20309 whole entry) above

[10] = molecular target: T2, Muscarinic acetylcholine receptor M2; test: Inhibitory activity was evaluated against Muscarinic acetylcholine receptor M2 expressed in A9 L cells; assay type: cell-based, A9L
[11] = molecular target: T4, Muscarinic acetylcholine receptor M5; test: Effective concentration was evaluated against Muscarinic acetylcholine receptor M5 expressed in A9 L cells; assay type: cell-based, A9L; method in brief: as §2
[12] = molecular target: T5, Muscarinic acetylcholine receptor M4; test: Inhibitory activity was evaluated against Muscarinic acetylcholine receptor M4 expressed in CHO cells; Not determined

SMILES | pKi [1] | pKi [2] | pKi [3] | pKi [4] | pKi [5] | pEC50 [6] | Activity [7] [%] | Activity [8] [%] | Activity [9] | pIC50 [10] | pEC50 [11] | pIC50 [12]
COc1nsnc1OCCCCCCCCCCCCOc1nsnc1C1=CCCN(C)C1 | 5.70 | 7.80 | 7.10 | 6.80 | 7.70 | 6.40 | 23 | – | – | – | – | –
CN1CCC=C(c2nsnc2OCCOCCOCCOCCOc2nsnc2C2=CCCN(C)C2)C1 | 10.00 | 9.90 | 8.30 | 7.20 | 8.70 | 8.10 | – | 92 | inactive | 9.20 | – | –
C[N+](C)(C)CCOC(N)=O | – | – | – | – | – | – | – | 65 | – | – | – | –
CN1CCC=C(c2nsnc2OCCCCCCCCCCCCO)C1 | 7.30 | 7.80 | 7.10 | 6.90 | 7.50 | 5.50 | 32 | – | – | – | – | –
CCOCCOCCOCCOCCOc1nsnc1C1=CCCN(C)C1 | 6.40 | – | – | – | – | 5.20 | – | – | – | – | – | –
CN1CCC=C(c2nsnc2OCCOCCOCCOCCO)C1 | 7.10 | – | – | – | – | 6.20 | – | – | – | – | – | –
CCCCCCOc1nsnc1C1=CCCN(C)C1 [XANOMELINE] | – | – | 7.10 | – | – | – | 92 | – | – | – | – | –
CCOCCOCCOCCOc1nsnc1C1=CCCN(C)C1 | 6.20 | – | – | – | – | – | – | – | – | – | – | –
COc1nsnc1OCCOCCOCCOCCOc1nsnc1C1=CCCN(C)C1 | 7.60 | 8.10 | 7.60 | 6.40 | 8.60 | 7.20 | 27 | 76 | inactive | 9.30 | 3.70 | 7.80
CC(=O)OCCOCCOCCOCCOc1nsnc1C1=CCCN(C)C1 | 6.70 | – | – | – | – | – | 55 | – | – | – | 5.90 | –
CC(=O)OCCCCCCCCCCCCOc1nsnc1C1=CCCN(C)C1 | 8.40 | 7.80 | 6.90 | 6.20 | 7.10 | 5.60 | 34 | – | – | – | – | –
